# Measured values of several laboratories.
# Compare with care: the assays were run in different laboratories.
# Target: Tyrosine-protein kinase Fgr (FGR, Homo sapiens, UniProt P09769)
SMILES,assay,setting,measurement,result
Nc1ncnc2occ(-c3ccc(NC(=O)Nc4cc(C(F)(F)F)ccc4F)cc3)c12,"cell-free assay, inhibitor",20 µM,remaining signal,5.2%
Cn1c2c(c3ccc(Cl)c(Cl)c31)C(C#N)C1(CCOCC1)NC2=O (stereo not shown),"thermal stability, DSF",10 µM,ΔTm,0 °C
COc1cc(-c2cn(C3CCc4c(F)cccc4N(CC(F)(F)F)C3=O)nn2)ccc1-n1cnc(C)c1 (stereo not shown),"cell-free assay, competition with immobilised ligand",1 µM,remaining binding,100%
Cc1ccc(Nc2nccc(N(C)c3ccc4c(C)n(C)nc4c3)n2)cc1S(N)(=O)=O,cell-free assay,0.5 µM,remaining signal,35.8%
CNC(=O)c1cc(Oc2ccc(NC(=O)Nc3ccc(Cl)c(C(F)(F)F)c3)cc2)ccn1,"enzyme activity, inhibitor",10 µM,inhibition,39%
COc1cc2ncnc(Nc3ccc(Oc4ccccc4)c(C)c3C)c2cc1OC,"enzyme activity, inhibitor",1 µM,inhibition,93%
CNC(=O)c1ccc(Nc2ncc(C(F)(F)F)c(NCc3nccnc3N(C)S(C)(=O)=O)n2)cc1,"cell-free assay, competition with immobilised ligand",0.1 µM,remaining binding,81%
CN(c1nccc(-c2cnn3ncccc23)n1)C1CC1,cell-free assay,1 µM,remaining signal,100%
CCC1(CC)NC(=O)c2c(c3ccc(Cl)c(Cl)c3n2C)C1C#N (stereo not shown),"thermal stability, DSF",10 µM,ΔTm,0 °C
CCN(CC)CCNC(=O)c1c(C)[nH]c(/C=C2\C(=O)Nc3ccc(F)cc32)c1C,"enzyme activity, inhibitor",0.3 µM,inhibition,77%
CCN(CC)c1ccc(C2=NNC(=O)CC2C)cc1[N+](=O)[O-] (stereo not shown),"enzyme activity, inhibitor",10 µM,remaining activity,85%
Cn1c2c(Cl)c(Cl)ccc2c2cc[nH]c(=O)c21,"thermal stability, DSF",10 µM,ΔTm,-0.4 °C
Cc1ccc(C(=O)Nc2ccc(CN3CCN(C)CC3)c(C(F)(F)F)c2)cc1C#Cc1cnc2cccnn12,enzyme activity,23.5 nM,remaining activity,10%
Cn1c2c(c3ccc(Cl)c(Cl)c31)C(C#N)C1(CCNCC1)NC2=O (racemic),"thermal stability, DSF",10 µM,ΔTm,0.1 °C
CCCOc1ccc(OC)c(F)c1C(=O)c1ccc(C(=O)N[C@@H]2CNC[C@H]2NC(=O)c2ccc3[nH]ncc3c2)cc1,"enzyme activity, inhibitor",10 µM,remaining activity,65%
C[C@H](NC(=O)c1cnc2n1[C@](C)(Cc1ccc(C#N)cc1)C(=O)N2c1cc(Cl)c(F)c(Cl)c1)C(=O)NC1(c2ccccn2)CC1,"cell-free assay, competition with immobilised ligand",1 µM,remaining binding,100%
Cc1cc(NC(=O)c2cccc3cc(-c4cccc5[nH]nc(N)c45)ccc23)ccc1F,"enzyme activity, inhibitor",0.1 µM,activity vs control,110%
CN(c1ccnc(CNc2nc(Nc3ccc4c(c3)CC(=O)N4)ncc2C(F)(F)F)n1)S(C)(=O)=O,"cell-free assay, competition with immobilised ligand",1 µM,remaining binding,58%
O=C(Nc1cnn(-c2csc(C(=O)NC3COC3)c2)c1)Nc1c(F)cccc1Cl,"enzyme activity, inhibitor",5 µM,remaining activity,95.5%
O=C1CCc2cc(Nc3cc(OC4CCOCC4)c([N+](=O)[O-])cc3Cl)ccc2N1,"cell-free assay, competition with immobilised ligand",1 µM,remaining binding,100%
O=C1Nc2ccc(Cl)cc2C1=Cc1cc(Cl)c(O)c(Cl)c1,cell-free assay,0.5 µM,remaining signal,84.8%
Cn1c2c(Cl)c(Cl)ccc2c2cn[nH]c(=O)c21,"thermal stability, DSF",10 µM,ΔTm,-0.1 °C
O=C(N1CCS(=O)(=O)CC1)N1C[C@H](c2ccc(OC(F)(F)F)cc2)C[C@H](c2nc(C3CC3)no2)C1,"cell-free assay, competition with immobilised ligand",1 µM,remaining binding,100%
Cn1c2c(c3ccc(Cl)c(Cl)c31)C(C#N)C(C)(C)NC2=O (stereo not shown),"thermal stability, DSF",10 µM,ΔTm,0.1 °C
O=C(O)c1cc(-c2ccc(C3CCNCC3)cc2)c2ccc(-c3ccc(C(F)(F)F)cc3)cc2c1,"cell-free assay, competition with immobilised ligand",1 µM,remaining binding,100%
CC(C)(C)c1nc2c(s1)c1nc(N)ncc1c1ccc(NS(=O)(=O)c3c(F)cccc3F)c(F)c12,"enzyme activity, inhibitor, radiometric",1 µM,remaining activity,91%
O=C(Nc1cccnn1)N1CCC(=Cc2cccc(Oc3ccc(C(F)(F)F)cn3)c2)CC1,"cell-free assay, competition with immobilised ligand",1 µM,remaining binding,63%
O=C1NC(=O)c2cc(Nc3ccc(F)cc3)c(Nc3ccc(F)cc3)cc21,cell-free assay,0.5 µM,remaining signal,96.3%
